From ChEMBL document CHEMBL1138515, “Synthesis and biological characterization of B-ring amino analogues of potent benzothiadiazine hepatitis C virus polymerase inhibitors” (J Med Chem, 2009)

System: not listed separately
Assay: Ratio of drug level in liver to plasma of Sprague-Dawley rat at 5 mg/kg, po after 12 hrs
Assay type: ADME, organism-based
Design: dose 5 mg/kg, route oral
Settings: liver and plasma
Summary of the method: (§1)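 Sprague-Dawley rats were given 5 mg/kg orally in DMSO/PEG400 (1:9, v/v). Separate animals were sampled for liver and plasma at 1, 6 and 12 h. Drug in liver (µg/g) and in plasma was measured by LC-MS, and liver/plasma ratios were taken at each time.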

SMILES	Kp at 12 h
Cc1cccc(C)c1CN[C@]1(CCC(C)(C)C)C(=O)C(C2=NS(=O)(=O)c3cc(NS(C)(=O)=O)ccc3N2)=C(O)c2ccccc21	11
CC(C)CC[C@@]1(NCc2ccccc2)C(=O)C(C2=NS(=O)(=O)c3cc(NS(C)(=O)=O)ccc3N2)=C(O)c2ccccc21	3

System: not listed separately
Assay: Half life in Sprague-Dawley rat at 5 mg/kg, iv
Assay type: ADME, organism-based
Design: dose 5 mg/kg, route intravenous
Settings: in vivo
Summary of the method: (§2)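 Overnight-fasted Sprague-Dawley rats (n = 3) received a single 5 mg/kg iv or oral dose in DMSO/PEG400 (1:9, v/v). Mean concentrations were fitted multiexponentially. AUC₀₋ₜ was calculated by linear trapezoidal rule and extrapolated to infinity using Cₜ divided by the terminal rate constant.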

SMILES	half-life [h]
CC(C)(C)CCC1(NCc2ccc3ccccc3c2)C(=O)C(C2=NS(=O)(=O)c3cc(NS(C)(=O)=O)ccc3N2)=C(O)c2ccccc21 (stereo not given)	2.2
CC(C)CC[C@@]1(N)C(=O)C(C2=NS(=O)(=O)c3cc(NS(C)(=O)=O)ccc3N2)=C(O)c2ccccc21	0.3
Cc1cccc(C)c1CN[C@]1(CCC(C)(C)C)C(=O)C(C2=NS(=O)(=O)c3cc(NS(C)(=O)=O)ccc3N2)=C(O)c2ccccc21	3.1
CC(C)CC[C@@]1(NCc2ccccc2)C(=O)C(C2=NS(=O)(=O)c3cc(NS(C)(=O)=O)ccc3N2)=C(O)c2ccccc21	1.7

System: not listed separately
Assay: Drug level in Sprague-Dawley rat liver at 5 mg/kg, po after 12 hrs
Assay type: ADME, organism-based
Design: dose 5 mg/kg, route oral
Settings: read-out: Drug uptake
Summary of the method: as §1

SMILES	concentration at 12 h [ng/g]
Cc1cccc(C)c1CN[C@]1(CCC(C)(C)C)C(=O)C(C2=NS(=O)(=O)c3cc(NS(C)(=O)=O)ccc3N2)=C(O)c2ccccc21	2110
CC(C)CC[C@@]1(NCc2ccccc2)C(=O)C(C2=NS(=O)(=O)c3cc(NS(C)(=O)=O)ccc3N2)=C(O)c2ccccc21	880

System: Hepatitis C virus
Assay: Antiviral activity against HCV1a H77 infected in human Huh7 cells assessed as inhibition viral subgenomic replication
Assay type: functional, organism-based, Hepacivirus hominis
Settings: genotype 1a H77, Huh-7
Summary of the method: (§3)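 Stable luciferase-reporter subgenomic replicon Huh-7 lines (1a H77; 1b Con1) were seeded at 5000 cells/well in DMEM with 5% FBS. The next day an eight-point half-log dilution series was added from DMSO stocks. After 3 days the cells were lysed, luciferin was added and luminescence was read. EC₅₀ came from percent inhibition of replication at each concentration.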

SMILES	EC50 [nM]
Cc1cccc(C)c1CN[C@]1(CCC(C)(C)C)C(=O)C(C2=NS(=O)(=O)c3cc(NS(C)(=O)=O)ccc3N2)=C(O)c2ccccc21	10
CC(C)CC[C@@]1(NCc2ccccc2)C(=O)C(C2=NS(=O)(=O)c3cc(NS(C)(=O)=O)ccc3N2)=C(O)c2ccccc21	68

System: not listed separately
Assay: Ratio of drug level in liver to plasma of Sprague-Dawley rat at 5 mg/kg, po after 6 hrs
Assay type: ADME, organism-based
Design: dose 5 mg/kg, route oral
Settings: liver and plasma
Summary of the method: as §1

SMILES	Kp at 6 h
Cc1cccc(C)c1CN[C@]1(CCC(C)(C)C)C(=O)C(C2=NS(=O)(=O)c3cc(NS(C)(=O)=O)ccc3N2)=C(O)c2ccccc21	15
CC(C)CC[C@@]1(NCc2ccccc2)C(=O)C(C2=NS(=O)(=O)c3cc(NS(C)(=O)=O)ccc3N2)=C(O)c2ccccc21	6

System: not listed separately
Assay: Inhibition of HCV1a H77 NS5B assessed as [3H]UTP incorporation into RNA by scintillation counting
Design: species or system Hepatitis C virus (isolate H77)
Settings: not given
Summary of the method: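 Two-fold serial inhibitor dilutions were preincubated for 15 min at room temperature with NS5B (genotype 1a H77 or genotype 1b BK, 20-50 nM) in 20 mM Tris-Cl pH 7.4, 2 mM MnCl₂, 1 mM DTT, 1 mM EDTA and 60-125 µM GTP. Reactions were started with 20 µM CTP, 20 µM ATP, 1 µM ³H-UTP, 5 nM template RNA and RNase inhibitor, then run 2-4 h at room temperature.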

SMILES	IC50 [nM]
CC(C)(C)CCC1(NCc2ccc3ccccc3c2)C(=O)C(C2=NS(=O)(=O)c3cc(NS(C)(=O)=O)ccc3N2)=C(O)c2ccccc21 (stereo not given)	23
CC(C)CC[C@@]1(N)C(=O)C(C2=NS(=O)(=O)c3cc(NS(C)(=O)=O)ccc3N2)=C(O)c2ccccc21	4
Cc1cccc(C)c1CN[C@]1(CCC(C)(C)C)C(=O)C(C2=NS(=O)(=O)c3cc(NS(C)(=O)=O)ccc3N2)=C(O)c2ccccc21	16
CC(C)CC[C@@]1(NCc2ccccc2)C(=O)C(C2=NS(=O)(=O)c3cc(NS(C)(=O)=O)ccc3N2)=C(O)c2ccccc21	10

System: not listed separately
Assay: Drug level in Sprague-Dawley rat liver at 5 mg/kg, po after 6 hrs
Assay type: ADME, organism-based
Design: dose 5 mg/kg, route oral
Settings: read-out: Drug uptake
Summary of the method: as §1

SMILES	concentration at 6 h [ng/g]
Cc1cccc(C)c1CN[C@]1(CCC(C)(C)C)C(=O)C(C2=NS(=O)(=O)c3cc(NS(C)(=O)=O)ccc3N2)=C(O)c2ccccc21	4360
CC(C)CC[C@@]1(NCc2ccccc2)C(=O)C(C2=NS(=O)(=O)c3cc(NS(C)(=O)=O)ccc3N2)=C(O)c2ccccc21	2350

System: Hepatitis C virus
Assay: Antiviral activity against HCV1a H77 assessed as inhibition of viral replication by cell-based replicon assay
Assay type: functional, organism-based, Hepacivirus hominis
Settings: genotype 1a H77
Summary of the method: as §3

SMILES	EC50 [nM]
CC(C)(C)CCC1(NCc2ccc3ccccc3c2)C(=O)C(C2=NS(=O)(=O)c3cc(NS(C)(=O)=O)ccc3N2)=C(O)c2ccccc21 (stereo not given)	16
CC(C)CC[C@@]1(N)C(=O)C(C2=NS(=O)(=O)c3cc(NS(C)(=O)=O)ccc3N2)=C(O)c2ccccc21	37
CC(C)CC[C@@]1(NCc2ccccc2)C(=O)C(C2=NS(=O)(=O)c3cc(NS(C)(=O)=O)ccc3N2)=C(O)c2ccccc21	16

System: not listed separately
Assay: Cmax in Sprague-Dawley rat at 5 mg/kg, po
Assay type: ADME, organism-based
Design: dose 5 mg/kg, route oral
Settings: in vivo
Summary of the method: as §2

SMILES	Cmax [ng/mL]
CC(C)(C)CCC1(NCc2ccc3ccccc3c2)C(=O)C(C2=NS(=O)(=O)c3cc(NS(C)(=O)=O)ccc3N2)=C(O)c2ccccc21 (stereo not given)	180
Cc1cccc(C)c1CN[C@]1(CCC(C)(C)C)C(=O)C(C2=NS(=O)(=O)c3cc(NS(C)(=O)=O)ccc3N2)=C(O)c2ccccc21	620
CC(C)CC[C@@]1(NCc2ccccc2)C(=O)C(C2=NS(=O)(=O)c3cc(NS(C)(=O)=O)ccc3N2)=C(O)c2ccccc21	80

System: not listed separately
Assay: AUC (0 to infinity) in Sprague-Dawley rat at 5 mg/kg, po
Assay type: ADME, organism-based
Design: time infinity, dose 5 mg/kg, route oral
Settings: plasma
Summary of the method: as §2

SMILES	AUC(0-inf) [ng·h/mL]
CC(C)(C)CCC1(NCc2ccc3ccccc3c2)C(=O)C(C2=NS(=O)(=O)c3cc(NS(C)(=O)=O)ccc3N2)=C(O)c2ccccc21 (stereo not given)	1020
Cc1cccc(C)c1CN[C@]1(CCC(C)(C)C)C(=O)C(C2=NS(=O)(=O)c3cc(NS(C)(=O)=O)ccc3N2)=C(O)c2ccccc21	4210
CC(C)CC[C@@]1(NCc2ccccc2)C(=O)C(C2=NS(=O)(=O)c3cc(NS(C)(=O)=O)ccc3N2)=C(O)c2ccccc21	600

Target: Genome polyprotein (Hepatitis C virus genotype 1b (isolate Con1) (HCV), UniProt Q9WMX2)
Assay: Inhibition of HCV1b Con1 NS5B assessed as [3H]UTP incorporation into RNA by scintillation counting
Settings: not given

Sequence of Genome polyprotein (Q9WMX2 2420-3010 limits assumed): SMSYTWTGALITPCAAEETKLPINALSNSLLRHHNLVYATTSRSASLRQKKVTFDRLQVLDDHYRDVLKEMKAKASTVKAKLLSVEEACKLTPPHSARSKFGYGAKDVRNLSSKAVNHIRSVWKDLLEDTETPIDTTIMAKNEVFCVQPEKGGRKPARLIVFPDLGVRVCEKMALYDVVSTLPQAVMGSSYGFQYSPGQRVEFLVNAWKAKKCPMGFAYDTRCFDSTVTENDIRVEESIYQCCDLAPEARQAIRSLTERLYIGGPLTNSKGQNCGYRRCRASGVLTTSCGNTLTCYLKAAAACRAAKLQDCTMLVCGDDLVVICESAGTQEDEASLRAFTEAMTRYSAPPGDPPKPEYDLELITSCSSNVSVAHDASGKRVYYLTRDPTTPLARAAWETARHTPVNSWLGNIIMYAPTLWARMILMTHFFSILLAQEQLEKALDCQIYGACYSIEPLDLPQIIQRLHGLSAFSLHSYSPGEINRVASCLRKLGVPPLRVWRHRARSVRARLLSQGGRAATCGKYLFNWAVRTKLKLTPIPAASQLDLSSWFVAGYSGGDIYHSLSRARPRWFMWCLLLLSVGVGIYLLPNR

SMILES	IC50 [nM]
Cc1cccc(C)c1CN[C@]1(CCC(C)(C)C)C(=O)C(C2=NS(=O)(=O)c3cc(NS(C)(=O)=O)ccc3N2)=C(O)c2ccccc21	19
CC(C)CC[C@@]1(NCc2ccccc2)C(=O)C(C2=NS(=O)(=O)c3cc(NS(C)(=O)=O)ccc3N2)=C(O)c2ccccc21	16

System: not listed separately
Assay: Drug level in Sprague-Dawley rat liver at 5 mg/kg, po after 1 hr
Assay type: ADME, organism-based
Design: dose 5 mg/kg, route oral
Settings: read-out: Drug uptake
Summary of the method: as §1

SMILES	concentration at 1 h [ng/g]
Cc1cccc(C)c1CN[C@]1(CCC(C)(C)C)C(=O)C(C2=NS(=O)(=O)c3cc(NS(C)(=O)=O)ccc3N2)=C(O)c2ccccc21	5860
CC(C)CC[C@@]1(NCc2ccccc2)C(=O)C(C2=NS(=O)(=O)c3cc(NS(C)(=O)=O)ccc3N2)=C(O)c2ccccc21	3590

System: not listed separately
Assay: Ratio of drug level in liver to plasma of Sprague-Dawley rat at 5 mg/kg, po after 1 hr
Assay type: ADME, organism-based
Design: dose 5 mg/kg, route oral
Settings: liver and plasma
Summary of the method: as §1

SMILES	Kp at 1 h
Cc1cccc(C)c1CN[C@]1(CCC(C)(C)C)C(=O)C(C2=NS(=O)(=O)c3cc(NS(C)(=O)=O)ccc3N2)=C(O)c2ccccc21	12
CC(C)CC[C@@]1(NCc2ccccc2)C(=O)C(C2=NS(=O)(=O)c3cc(NS(C)(=O)=O)ccc3N2)=C(O)c2ccccc21	12

System: not listed separately
Assay: Oral bioavailability in Sprague-Dawley rat at 5 mg/kg
Assay type: ADME, organism-based
Settings: in vivo
Summary of the method: as §2

SMILES	bioavailability [%]
CC(C)(C)CCC1(NCc2ccc3ccccc3c2)C(=O)C(C2=NS(=O)(=O)c3cc(NS(C)(=O)=O)ccc3N2)=C(O)c2ccccc21 (stereo not given)	28.1
CC(C)CC[C@@]1(N)C(=O)C(C2=NS(=O)(=O)c3cc(NS(C)(=O)=O)ccc3N2)=C(O)c2ccccc21	0
Cc1cccc(C)c1CN[C@]1(CCC(C)(C)C)C(=O)C(C2=NS(=O)(=O)c3cc(NS(C)(=O)=O)ccc3N2)=C(O)c2ccccc21	55.9
CC(C)CC[C@@]1(NCc2ccccc2)C(=O)C(C2=NS(=O)(=O)c3cc(NS(C)(=O)=O)ccc3N2)=C(O)c2ccccc21	13.3

System: not listed separately
Assay: Clearance in Sprague-Dawley rat at 5 mg/kg, iv
Assay type: ADME, organism-based
Design: dose 5 mg/kg, route intravenous
Settings: in vivo
Summary of the method: as §2

SMILES	clearance [mL/min/kg]
CC(C)(C)CCC1(NCc2ccc3ccccc3c2)C(=O)C(C2=NS(=O)(=O)c3cc(NS(C)(=O)=O)ccc3N2)=C(O)c2ccccc21 (stereo not given)	23.3
CC(C)CC[C@@]1(N)C(=O)C(C2=NS(=O)(=O)c3cc(NS(C)(=O)=O)ccc3N2)=C(O)c2ccccc21	35.3
Cc1cccc(C)c1CN[C@]1(CCC(C)(C)C)C(=O)C(C2=NS(=O)(=O)c3cc(NS(C)(=O)=O)ccc3N2)=C(O)c2ccccc21	11.7
CC(C)CC[C@@]1(NCc2ccccc2)C(=O)C(C2=NS(=O)(=O)c3cc(NS(C)(=O)=O)ccc3N2)=C(O)c2ccccc21	19.3

System: Hepatitis C virus
Assay: Antiviral activity against HCV1b Con1 infected in human Huh7 cells assessed as inhibition viral subgenomic replication […]
Assay type: functional, organism-based, Hepacivirus hominis
Settings: isolate Con1, Huh-7

SMILES	EC50 [nM]
Cc1cccc(C)c1CN[C@]1(CCC(C)(C)C)C(=O)C(C2=NS(=O)(=O)c3cc(NS(C)(=O)=O)ccc3N2)=C(O)c2ccccc21	270
CC(C)CC[C@@]1(NCc2ccccc2)C(=O)C(C2=NS(=O)(=O)c3cc(NS(C)(=O)=O)ccc3N2)=C(O)c2ccccc21	273

System: Hepatitis C virus
Assay: Antiviral activity against HCV1b Con1 infected in human Huh7 cells assessed as inhibition viral subgenomic replication
Assay type: functional, organism-based, Hepacivirus hominis
Settings: isolate Con1, Huh-7
Summary of the method: as §3

SMILES	EC50 [nM]
Cc1cccc(C)c1CN[C@]1(CCC(C)(C)C)C(=O)C(C2=NS(=O)(=O)c3cc(NS(C)(=O)=O)ccc3N2)=C(O)c2ccccc21	6
CC(C)CC[C@@]1(NCc2ccccc2)C(=O)C(C2=NS(=O)(=O)c3cc(NS(C)(=O)=O)ccc3N2)=C(O)c2ccccc21	15
